Values after ≈ are worked out from the molar mass of the structure shown.

From ChEMBL document CHEMBL4680373, “Evaluation of 5-(Trifluoromethyl)-1,2,4-oxadiazole-Based Class IIa HDAC Inhibitors for Huntington's Disease” (ACS Med Chem Lett, 2021) come the findings set out here.

Data set [1] in a line: Kinetic solubility of the compound. Format: physicochemical. The note with it: read-out: Kinetic_solubility.
Data set [2] is described as follows: Inhibition of Class 2b HDAC in human HEK293 cells using alpha-tubulin as substrate by fluorogenic assay. Format: cell-based.
In another data set the target is Histone deacetylase 4 (Homo sapiens, UniProt P56524). Nature of the data set: Inhibition of human recombinant HDAC4 at 10 uM incubated for 30 mins by fluorometry. In short, it runs like this:
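Broad selectivity panel of binding, cellular, functional and enzymatic assays run by a contract lab. Each test was done at a single 10 μM concentration and reported as percent inhibition.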

Data set [3] has as its target Voltage-gated inwardly rectifying potassium channel KCNH2 (Homo sapiens, UniProt Q12809). Nature of the data set: Inhibition of human ERG. Summed up:
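hERG affinity was measured on the IonWorks automated electrophysiology platform and reported as Kd.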

A short description of data set [4]: Time during which drug concentration exceeds the IC50 for inhibition of human Class 2A HDAC in C57BL/6J mouse brain at 100 mg/kg, po administered via gavage by LC-MS/MS analysis. Format: organism-based. The note with it: in vivo. In short, it runs like this: (§1)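 Single oral gavage doses of 10, 30 or 100 mg/kg were given to C57/BL6 mice. Brain and blood were sampled from 0.25 to 12 h and compound measured by LC-MS/MS. The time that total brain exposure stayed above the class IIa cellular IC50 was then estimated.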

For another data set, the target named is Cytochrome P450 3A4 (Homo sapiens, UniProt P08684). Nature of the data set: Inhibition of CYP3A4 in human liver microsomes using testosterone as substrate incubated for 30 mins by LC-MS/MS analysis. Format: ADME.
Sequence of Cytochrome P450 3A4 (P08684 whole entry): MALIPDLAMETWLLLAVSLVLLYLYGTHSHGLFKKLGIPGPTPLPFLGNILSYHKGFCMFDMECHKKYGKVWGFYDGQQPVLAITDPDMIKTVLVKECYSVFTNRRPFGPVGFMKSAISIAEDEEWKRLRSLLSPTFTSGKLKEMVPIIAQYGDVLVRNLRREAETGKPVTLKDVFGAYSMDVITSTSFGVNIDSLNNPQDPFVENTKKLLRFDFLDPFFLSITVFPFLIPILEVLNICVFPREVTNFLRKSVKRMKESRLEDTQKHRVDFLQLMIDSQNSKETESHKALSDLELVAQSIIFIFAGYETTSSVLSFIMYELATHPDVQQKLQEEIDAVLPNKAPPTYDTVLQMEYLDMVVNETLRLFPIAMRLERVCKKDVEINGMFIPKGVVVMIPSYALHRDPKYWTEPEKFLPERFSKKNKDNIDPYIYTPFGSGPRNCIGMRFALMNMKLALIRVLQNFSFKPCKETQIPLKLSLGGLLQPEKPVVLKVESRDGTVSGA
A short description of data set [5]: Metabolic stability of the compound in C57BL/6 mouse plasma at 5 uM measured for 60 mins by LC-MS/MS analysis. Format: ADME, cell-free. As to conditions: 1 h; call rule not given here.
A short description of data set [6]: Metabolic stability of the compound in human plasma. Format: ADME, cell-free.
A short description of data set [7]: Unbound fraction in mouse blood by equilibrium dialysis method. Format: ADME, tissue-based. In short, it runs like this:
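Compound added to mouse blood; unbound fraction determined by equilibrium dialysis.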
In general terms: Equilibrium dialysis compares concentrations on both sides of a semipermeable membrane.

Data set [8] can be described thus: Unbound fraction in mouse brain. Format: ADME, tissue-based. Summed up:
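Unbound fraction measured in mouse brain homogenate.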

The nature of data set [9]: Volume of distribution in C57BL/6J mouse at 3.3 mg/kg, iv by LC-MS/MS analysis. Format: ADME, organism-based. The note with it: in vivo. In short, it runs like this:
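Fed male C57Bl/6 mice dosed once intravenously at 3.3 mg/kg and by oral gavage at 11.5 mg/kg. Compound levels were quantified to derive PK parameters.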

A short description of data set [10]: Tmax in C57BL/6J mouse blood at 11.5 mg/kg, po administered via gavage by LC-MS/MS analysis. Format: ADME, organism-based.
The nature of data set [11]: Time during which drug concentration exceeds the IC50 for inhibition of human Class 2A HDAC in C57BL/6J mouse brain at 10 mg/kg, po administered via gavage by LC-MS/MS analysis. Format: organism-based. As to conditions: in vivo. Summed up: as §1
Data set [12] in a line: Toxicity in CBAxC57BL/6J mouse assessed as effect on shallow respiration at 10 to 100 mg/kg, po bid for 14.5 days. Format: organism-based. The note with it: in vivo, 348 h, dose 10-100 mg/kg, time 14.5 day. Summed up: (§2)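 R6/2 HD mice and wild-type littermates, male and female, were dosed orally b.i.d. at 10, 30 or 100 mg/kg or with vehicle for 14.5 days. Vehicle was 10% (w/v) hydroxypropyl-β-cyclodextrin in 50 mM citrate buffer. Body weight, body temperature, passive observations and active manipulation scores were recorded. Blood and brain were collected 2 h after the final dose.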

Data set [13] in a line: Toxicity in CBAxC57BL/6J mouse assessed as effect on tail tremor at 10 to 100 mg/kg, po bid for 14.5 days. Format: organism-based. The note with it: in vivo, 348 h, dose 10-100 mg/kg, time 14.5 day. In short, it runs like this:
as §2

The nature of data set [14]: Toxicity in CBAxC57BL/6J mouse assessed as effect on flaccidity at 10 to 100 mg/kg, po bid for 14.5 days. Format: organism-based. As to conditions: in vivo, 348 h, dose 10-100 mg/kg, time 14.5 day. Summed up: as §2
Data set [15] in a line: Toxicity in CBAxC57BL/6J mouse assessed as effect on provoked biting at 10 to 100 mg/kg, po bid for 14.5 days. Format: organism-based. As to conditions: in vivo, 348 h, dose 10-100 mg/kg, time 14.5 day. Summed up: as §2
A short description of data set [16]: Toxicity in CBAxC57BL/6J mouse assessed as effect on loss of paw pull at 10 to 100 mg/kg, po bid for 14.5 days. Format: organism-based. As to conditions: in vivo, 348 h, dose 10-100 mg/kg, time 14.5 day. Summed up: as §2
A short description of data set [17]: Toxicity in CBAxC57BL/6J mouse assessed as effect on touch escape at 10 to 100 mg/kg, po bid for 14.5 days. Format: organism-based. As to conditions: in vivo, 348 h, dose 10-100 mg/kg, time 14.5 day. Summed up: as §2
Data set [18] in a line: In vivo inhibition of Class 1/2B HDAC in CBAxC57BL/6J mouse brain assessed as increase in global pan-acetylation at >=10 mg/kg, po bid for 14.5 days by dot blot technique. Format: organism-based. As to conditions: 348 h, time 14.5 day. Summed up: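 R6/2 and wild-type littermate mice of both sexes were dosed orally b.i.d. for 14.5 days with 10, 30 or 100 mg/kg or vehicle (10% w/v hydroxypropyl-β-cyclodextrin in 50 mM citrate buffer). Half-brains were collected 2 h after the last dose. Dot blots measured global and H4K12 acetylation; Western blots measured H3, H4 and tubulin acetylation. Genotypes were pooled.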

Sequence of Histone deacetylase 4 (P56524 whole entry): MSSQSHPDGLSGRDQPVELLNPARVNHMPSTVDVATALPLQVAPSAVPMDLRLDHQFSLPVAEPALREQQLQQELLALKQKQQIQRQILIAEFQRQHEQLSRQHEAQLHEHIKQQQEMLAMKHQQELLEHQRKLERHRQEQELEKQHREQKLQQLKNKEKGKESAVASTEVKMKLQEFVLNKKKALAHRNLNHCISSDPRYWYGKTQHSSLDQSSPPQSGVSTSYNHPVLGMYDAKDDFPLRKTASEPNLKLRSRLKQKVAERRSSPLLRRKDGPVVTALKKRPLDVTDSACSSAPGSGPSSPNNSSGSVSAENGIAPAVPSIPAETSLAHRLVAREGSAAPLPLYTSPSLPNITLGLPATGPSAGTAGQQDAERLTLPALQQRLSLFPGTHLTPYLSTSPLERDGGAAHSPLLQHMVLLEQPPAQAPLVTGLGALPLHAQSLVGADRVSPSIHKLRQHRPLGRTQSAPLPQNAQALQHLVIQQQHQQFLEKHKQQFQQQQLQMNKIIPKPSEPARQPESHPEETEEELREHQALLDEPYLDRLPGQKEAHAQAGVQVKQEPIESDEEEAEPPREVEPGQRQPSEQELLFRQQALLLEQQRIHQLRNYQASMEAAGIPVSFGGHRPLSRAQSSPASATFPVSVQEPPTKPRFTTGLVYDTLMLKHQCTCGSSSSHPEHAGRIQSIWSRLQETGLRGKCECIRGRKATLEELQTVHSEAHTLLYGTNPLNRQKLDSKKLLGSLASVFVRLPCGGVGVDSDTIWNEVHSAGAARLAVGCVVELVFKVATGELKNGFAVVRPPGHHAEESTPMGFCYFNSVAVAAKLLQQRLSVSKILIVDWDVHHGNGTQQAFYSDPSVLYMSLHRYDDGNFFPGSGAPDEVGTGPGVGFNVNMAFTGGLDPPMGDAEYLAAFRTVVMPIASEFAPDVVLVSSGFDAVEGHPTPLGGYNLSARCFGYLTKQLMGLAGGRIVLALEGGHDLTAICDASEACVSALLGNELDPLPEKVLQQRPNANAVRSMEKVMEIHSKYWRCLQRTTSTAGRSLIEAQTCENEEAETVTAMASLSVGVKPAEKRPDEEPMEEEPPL
Sequence of Voltage-gated inwardly rectifying potassium channel KCNH2 (Q12809 whole entry): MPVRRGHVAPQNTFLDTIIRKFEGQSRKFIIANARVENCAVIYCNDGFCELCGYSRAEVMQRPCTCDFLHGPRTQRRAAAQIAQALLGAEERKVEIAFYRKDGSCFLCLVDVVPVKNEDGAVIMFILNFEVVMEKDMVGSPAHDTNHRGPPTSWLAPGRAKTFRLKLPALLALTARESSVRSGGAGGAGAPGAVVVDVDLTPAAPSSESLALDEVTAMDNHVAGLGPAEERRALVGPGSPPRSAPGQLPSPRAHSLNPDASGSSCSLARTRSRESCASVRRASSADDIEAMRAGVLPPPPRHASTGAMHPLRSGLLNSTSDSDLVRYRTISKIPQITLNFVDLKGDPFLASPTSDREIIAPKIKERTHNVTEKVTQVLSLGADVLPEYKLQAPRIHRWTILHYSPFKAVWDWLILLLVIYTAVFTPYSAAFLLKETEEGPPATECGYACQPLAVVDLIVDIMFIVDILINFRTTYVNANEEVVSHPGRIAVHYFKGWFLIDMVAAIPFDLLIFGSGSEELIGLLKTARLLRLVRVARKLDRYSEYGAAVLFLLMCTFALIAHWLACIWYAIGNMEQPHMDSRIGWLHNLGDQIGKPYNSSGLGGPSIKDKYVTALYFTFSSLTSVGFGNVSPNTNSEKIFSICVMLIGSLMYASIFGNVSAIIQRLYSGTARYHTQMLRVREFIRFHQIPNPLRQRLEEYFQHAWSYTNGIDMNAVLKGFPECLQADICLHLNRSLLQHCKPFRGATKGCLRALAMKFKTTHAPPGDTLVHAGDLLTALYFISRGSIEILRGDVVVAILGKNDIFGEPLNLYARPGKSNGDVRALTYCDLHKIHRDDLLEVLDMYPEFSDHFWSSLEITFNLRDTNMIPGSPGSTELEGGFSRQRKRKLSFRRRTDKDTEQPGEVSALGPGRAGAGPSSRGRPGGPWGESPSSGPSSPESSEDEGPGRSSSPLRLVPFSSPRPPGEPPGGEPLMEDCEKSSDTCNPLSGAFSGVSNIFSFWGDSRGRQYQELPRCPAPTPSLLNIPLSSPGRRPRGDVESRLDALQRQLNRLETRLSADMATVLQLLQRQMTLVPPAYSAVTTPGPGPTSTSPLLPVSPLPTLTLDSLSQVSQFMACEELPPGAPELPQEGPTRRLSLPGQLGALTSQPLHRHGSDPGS

One may read the IC50 as the midpoint of a concentration-inhibition curve. As usually defined, the inhibition is the change of the read-out against control, counted positive when it falls. A word on the Kd: it is a measure of binding affinity in units of concentration. For orientation: fraction unbound means the share of the substance not bound to proteins or other matrix. Read a high fraction unbound as weak binding. Usually Vd stands for a proportionality between amount in the body and measured concentration, not a real space. High values mean extensive tissue distribution, low ones confinement near the circulation. As a reminder, the Tmax is the time from dosing to the highest level. Consider `C[C@H](CN1CCC[C@@H]1C)NC(=O)c1ccc(-c2noc(C(F)(F)F)n2)cc1`, for which, in [1], the solubility kinetic amounted to 166 µM (≈ 63.5 µg/mL). For the same compound, the IC50 is greater than 29 µM in [2] and greater than 50 µM against Cytochrome P450 3A4. The inhibition at Histone deacetylase 4 was greater than 80%. Besides, the dissociation constant (Kd) in data set [3] came out at 3.9 µM. In addition, the results for the “T>IC50” value in [4] and in [11] were 14 h and 4 h, respectively. In addition, the Stabilty entry in data set [5] and in [6] was “Stable” throughout. Moreover, the figures for the unbound share (fraction unbound) in data set [7] and in [8] were 0.73 and 0.17, respectively. The Vd in data set [9] was 3.8 L/kg. Besides, the time of peak concentration (Tmax) in data set [10] was found to be 30 min. Besides, the Activity result in data set [12], in [13], in [14], in [15], in [16] and in data set [17] was “Non-Toxic” in each case. Further, the Activity entry in data set [18] is “Toxic”.
